CSC inhib: cancer stem cell viability inhibitors, primary screen, luminescence; AID 2717, 2010; inhibition, % at 7.5 µM; 300,000 tested, 1.1% active; cancer stem cell-like cells viability; in the data active = inhibition above about 75%; tested in HMLE shEcad cells
T cruzi inh: inhibitors of intracellular T. cruzi growth, primary screen, luminescence, NIH3T3 host cells; inhibition, % (test concentration not listed); T. cruzi beta-gal in NIH3T3, 90 h; AID 1885, 2009; 300,000 tested, 1.4% active;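 active = mean inhibition across valid replicates above about 55%, limit read from the data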;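 note: signal also drops with host cell toxicity which is not excluded here; 0% = plate median of DMSO wells and 100% = zero luminescence signal; higher percent means less beta-gal luminescence so fewer parasites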
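System: mouse NIH/3T3 fibroblasts infected with β-gal-expressing T. cruzi Tulahuen C4 / Input: NIH/3T3 cells, 5,000 per well / Buffer or medium: Low-serum DMEM with 2% FBS / Probe or stimulus: 5000 reporter trypomastigotes per well / Schedule: ≥90 h infection period, 3 h prior cell attachment / Measured by: GalScreen luminescence, 60 min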
NR3A LBD binder: binders of NR3A ligand-binding domain, primary screen, biophysical, differential scanning fluorimetry, uHTS | 340,000 tested, 2.5% active | Glutamate receptor ionotropic, NMDA 3A (GRIN3A) ligand-binding domain | NR3A LBD differential scanning fluorimetry, Tm shift; 0% = protein alone, 100% = glycine-bound protein | AID 1259313, 2017 | Tm shift relative to glycine control, % at 25 µM;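 active = melting temperature shift of at least 10% of the positive control shift, at one fixed dose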
CHOP inh: inhibitors of CHOP promoter induction, primary screen, cell-based, unfolded protein response, luciferase reporter | AID 2732, 2010 | inhibition, % at 10 µM | CHO-K1 CHOP-promoter luciferase, tunicamycin-induced, 15-18 h | 220,000 tested, 3.8% active;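 active = compounds that reduced the stress-induced luciferase reporter signal by more than about 70% of percent inhibition, limit read from the data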;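 note: 0% = tunicamycin plus vehicle and 100% = wells without tunicamycin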
PREPL inh: PREPL enzyme inhibitors, primary screen, biochemical, fluorescence polarization. Prolyl endopeptidase-like (Homo sapiens), Q4J6C6. recombinant PREPL, fluorescence polarization activity-based probe. inhibition, % at 5.96 µM. 320,000 tested, 0.68% active; in the data active = inhibition above about 43%;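 note: 0% = enzyme with DMSO and 100% = wells lacking enzyme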
Target sequence (Q4J6C6 whole entry, looked up): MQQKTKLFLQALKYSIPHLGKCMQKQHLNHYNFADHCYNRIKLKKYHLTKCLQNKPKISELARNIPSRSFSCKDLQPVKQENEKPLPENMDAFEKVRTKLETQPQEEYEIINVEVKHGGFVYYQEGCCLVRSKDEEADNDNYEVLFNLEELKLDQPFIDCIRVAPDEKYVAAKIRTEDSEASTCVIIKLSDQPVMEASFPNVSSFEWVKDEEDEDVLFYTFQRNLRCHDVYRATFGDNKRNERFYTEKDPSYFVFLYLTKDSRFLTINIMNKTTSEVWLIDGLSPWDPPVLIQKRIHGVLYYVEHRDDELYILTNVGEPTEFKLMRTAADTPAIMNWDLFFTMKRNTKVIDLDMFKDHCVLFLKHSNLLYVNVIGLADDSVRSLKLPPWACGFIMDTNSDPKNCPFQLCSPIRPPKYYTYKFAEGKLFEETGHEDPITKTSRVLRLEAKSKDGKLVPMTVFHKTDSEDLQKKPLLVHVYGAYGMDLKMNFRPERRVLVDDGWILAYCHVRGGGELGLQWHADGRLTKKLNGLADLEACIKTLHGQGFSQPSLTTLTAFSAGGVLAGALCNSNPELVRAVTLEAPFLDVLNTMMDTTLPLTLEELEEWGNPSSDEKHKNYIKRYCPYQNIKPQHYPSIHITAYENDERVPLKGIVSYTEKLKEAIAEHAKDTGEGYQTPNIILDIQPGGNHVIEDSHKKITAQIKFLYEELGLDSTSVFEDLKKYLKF
Beta cell apopt: inhibitors of cytokine-induced beta cell apoptosis, primary screen, luminescence. INS-1E cytokine-induced death, ATP luminescence, 48 h; percent of positive-control rescue, neutral wells zero. protection from apoptosis, % (concentration not given with the values). 300,000 tested, 0.8% active;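 active = Every replicate reaches about 75%, or at least half do and their mean reaches it too, limit read from the data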;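 note: 0% = cytokine-treated negative control wells and 100% = positive control rescue; higher means more ATP so stronger rescue from cytokine killing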
An asterisk follows results filed as active. Only some compounds are listed: those with a hit (about 6.7% of all), similar ones and a draw of the others.

O=C1S/C(=C\c2ccccc2)C(=O)N1CC(O)Cn1c2ccccc2c2ccccc21 (centres undefined) was read as CSC inhib 37.5, T cruzi inh 57.9*, NR3A LBD binder -0.5, CHOP inh 16.4, PREPL inh 18.4 and Beta cell apopt -1.3.
`CCc1ccc(S(=O)(=O)/N=C2\C=C(NS(=O)(=O)c3ccccc3)C(=O)c3ccccc32)cc1` gave T cruzi inh -6.4 and NR3A LBD binder 1.7.
`COc1ccc2c(c1)C(=O)[C@@H](O)[C@H](c1ccc(OC)c(Br)c1)O2` gave CSC inhib -26.8, T cruzi inh -19.2, NR3A LBD binder 1.8, CHOP inh 23.2, PREPL inh 15.5 and Beta cell apopt 76.6*.
Screening COc1cccc(COC(=O)c2cc(S(=O)(=O)N3CCCCC3)ccc2N2CCOCC2)c1OC returned CSC inhib -4.1, T cruzi inh 19.0, NR3A LBD binder 19.5*, PREPL inh 6.8 and Beta cell apopt 8.0.
For Cc1ccc(Cl)c(OC(=O)c2ccc(N3CCOCC3)c([N+](=O)[O-])c2)c1 the results were CSC inhib 2.0, T cruzi inh -15.9, NR3A LBD binder 22.1*, CHOP inh 30.6, PREPL inh 27.4 and Beta cell apopt -1.3.
`CC1(c2ccc([N+](=O)[O-])cc2)CC(C)(C)N(C(=O)c2ccccc2)c2ccccc21` (centres undefined) gave T cruzi inh 31.0 and CHOP inh 80.7*.
Cc1cccc(C(=O)O/N=C/c2c(N3CCOCC3)n(C)c3ccccc23)c1 was read as CSC inhib 6.2, T cruzi inh 72.9*, CHOP inh 19.8, PREPL inh -2.1 and Beta cell apopt 96.9*.
C[C@@H](NC(=O)c1[nH]cnc1C(=O)Nc1ccc(Cl)cc1)c1ccccc1 was read as CSC inhib 48.0, NR3A LBD binder -0.8, PREPL inh -37.9 and Beta cell apopt 14.4.
For COc1ccc([C@H]2CC(=O)C=C(c3ccc4ncccc4c3)C2)cc1OC the results were CSC inhib 6.1, NR3A LBD binder -0.4, PREPL inh -16.9 and Beta cell apopt -11.4.
CN1CCN(CCOc2ccc(Cc3ccccc3)cc2)CC1 was read as CSC inhib 50.8, T cruzi inh 54.8*, NR3A LBD binder -1.2, PREPL inh -7.2 and Beta cell apopt 0.6.
CS(=O)(=O)Nc1ccc(C(=O)CC(=O)Nc2ccc([N+](=O)[O-])cc2)cc1 was read as CSC inhib -12.1, T cruzi inh 14.9, NR3A LBD binder 36.7*, PREPL inh -6.3 and Beta cell apopt -2.0.
CCOC(=O)C1CCN(S(=O)(=O)c2ccc(C(C)(C)C)cc2)CC1 was read as CSC inhib 8.6, T cruzi inh -13.0, NR3A LBD binder -1.0, CHOP inh 2.6, PREPL inh 6.8 and Beta cell apopt -1.6.
`COc1ccccc1NS(=O)(=O)c1cccc(C(=O)NCC2(N3CCCCC3)CCCCC2)c1` gave NR3A LBD binder 1.5.
`COc1cc2oc(=O)c(Br)c(C)c2c(OC)c1OC` gave CSC inhib -13.5, NR3A LBD binder 0.3, CHOP inh 36.2, PREPL inh -6.1 and Beta cell apopt 5.0.
For CC(NC(=O)COC(=O)c1ccccc1SCC(=O)N1CCCC1)c1ccccc1 (centres undefined) the results were CSC inhib 0.3, T cruzi inh -0.7, NR3A LBD binder 0.7, PREPL inh -8.9 and Beta cell apopt -1.2.
CN(C)CCCN(C(=O)c1ccc(S(=O)(=O)N(C)C)cc1)c1nc2ccc(F)cc2s1 was read as CSC inhib -11.2, T cruzi inh 67.3*, NR3A LBD binder -0.7, CHOP inh 7.3, PREPL inh 20.4 and Beta cell apopt -3.7.
For N#Cc1ccccc1Cn1c(=O)n(C2CCCC2)c(=O)c2ccccc21 the results were CSC inhib -17.5, T cruzi inh 5.7, NR3A LBD binder -2.5, CHOP inh 40.6 and PREPL inh -10.9.
For Cc1c(NC(=O)CSc2ccc(Cl)cc2)cccc1-c1nc2cc(Cl)ccc2o1 the results were CSC inhib 5.6, T cruzi inh -7.0, NR3A LBD binder 18.2*, CHOP inh 66.2, PREPL inh -22.4 and Beta cell apopt 11.1.
For O=C(CSc1nc2[nH]ncc2c(=O)[nH]1)Nc1ccccc1F the results were CSC inhib 6.7, T cruzi inh -8.4, NR3A LBD binder 14.1* and PREPL inh -88.0.
`O=C(N/N=C/c1sc2ccccc2c1O)c1cccc2ccccc12` gave CSC inhib 97.4*, T cruzi inh 26.6, NR3A LBD binder 2.2, CHOP inh 49.6, PREPL inh 9.8 and Beta cell apopt 97.1*.
`CC(C)(C)S(=O)(=O)N1Cc2cc(CO)cc(CCO)c2[C@@H]1CCO` gave NR3A LBD binder 0.7.
`CN(C)c1ccc(/C=C/C(=O)c2ccc(O)cc2)cc1` gave NR3A LBD binder 11.8*.
`CCOC(=O)c1cc(-c2ccccc2)n(CCC(=O)N2CCN(c3ccccn3)CC2)c1C` gave CSC inhib 22.6, T cruzi inh 16.4, NR3A LBD binder -2.6, CHOP inh 5.3, PREPL inh 37.6 and Beta cell apopt -0.8.
For O=C(Nc1ccc(NC(=O)c2ccco2)cc1)c1ccc2c(c1)OCO2 the results were CSC inhib -2.9, T cruzi inh -2.8, NR3A LBD binder 12.3*, CHOP inh 34.2, PREPL inh -5.5 and Beta cell apopt 2.7.
For O=C(/C=C/c1c[nH]c2ccccc12)c1cccc2ccccc12 the results were CSC inhib 87.4*, T cruzi inh -13.3, NR3A LBD binder 27.6*, CHOP inh 87.0*, PREPL inh 6.7 and Beta cell apopt -1.8.
CCOC(=O)Cc1cc(-c2ccc(OC)cc2)nc2ccc3ccccc3c12 was read as CSC inhib 43.1, T cruzi inh 44.0, NR3A LBD binder -1.5, CHOP inh 23.5, PREPL inh -6.9 and Beta cell apopt 6.6.
For Cc1ccc(-n2nnnc2SCC(=O)c2cc(C)n(-c3cc(C)on3)c2C)c(C)c1 the results were CSC inhib 140.4*, T cruzi inh 11.8, NR3A LBD binder 1.4, CHOP inh 11.6, PREPL inh -8.6 and Beta cell apopt -5.9.
Screening O=C(CCc1ccccc1)NNC(=O)c1ccncc1 returned CSC inhib -6.5, NR3A LBD binder -1.2, PREPL inh 4.8 and Beta cell apopt -2.0.

Source: PubChem
